The EternaBench riboswitch data

System: MS2 coat protein
Assay: apparent Kd, MS2 coat protein; higher = weaker binding; RNA-MaP array; FMN 200 µM where present
How it was run: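 Each design was made on Illumina sequencing-chip clusters by stalled E. coli RNA polymerase and titrated with SNAP-549-labelled MS2 coat protein from 0.7 or 1.5 nM, doubling to 3 µM, in the absence and then the presence of constant ligand. The buffer was 100 mM Tris-HCl pH 7.5, 80 mM KCl, 4 mM MgCl2, BSA, DTT, yeast tRNA and Tween-20. The apparent Kd is the median of filtered per-cluster fits of binding curves, with green signal normalised to red-channel RNA signal and control-cluster median Fmax.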

[1] = designed as: OFF switch for flavin mononucleotide, no ligand
[2] = ligand present: flavin mononucleotide, designed as: OFF switch for flavin mononucleotide
[3] = designed as: ON switch for flavin mononucleotide, no ligand
[4] = ligand present: flavin mononucleotide, designed as: ON switch for flavin mononucleotide

| Sequence | apparent Kd [1] [nM] | apparent Kd [2] [nM] | apparent Kd [3] [nM] | apparent Kd [4] [nM] |
| --- | --- | --- | --- | --- |
| UAGCUUGACGCAGGAUAUCCAAGGCUGAAAUGAGGAGAAGGGCGCCAAACAUGAGGAUCACCCAUGUAUUAUGCAGGGUCCUCA | 362 | 180 |  |  |
| UAGGACUACGUAGGAUAUGUAGUAGAUUACUACAUGAGGAUCACCCAUGUAAGCAUGUUAUUAGGACAGAAGGACGUGGUAAAU |  |  | 30.4 | 11.1 |
| UAGUUACAUGAGGAUCACCCAUGUGAGGAUAUGAGUCAGUCACGGUGACGUGGCUGACUCAGAAGGCACUAUGG | 198 | 154 |  |  |
| UAUAAAAUUAUAGGAUAUCGAUAUCAAAGAUAUCGAGAAGGGUGAAUAUAAUAUUAUCUGUACAUGAGGAUCACCCAUGUUUAU |  |  | 276 | 87.2 |
| UAUAUAUAGUAAGGAUAUGUAAUUAUUUUAUAAACAGAAGGUACUGACAUGAGGAUCACCCAUGUUUUAGUGUGGGCAUGUAGA | 87.7 | 139 |  |  |
| UAUAUAUAGUAAGGAUAUGUAAUUUUUUUAUAAACAGAAGGUACUGACAUGAGGAUCACCCAUGUUUUAGUGUGGGCAUGUAGA | 107 | 169 |  |  |
| UAUAUAUAGUAAGGAUAUGUAUAUAUUUUAGAAACAGAAGGUACUGACAUGAGGAUCACCCAUGUUUUAGUGUGGGCAUGUAGA | 69.2 | 89.7 |  |  |
| UAUAUAUAGUAAGGAUAUGUAUUAAUAUUAUAAACAGAAGGUACUGACAUGAGGAUCACCCAUGUUUUAGUGUGGGCAUGUAGA | 87.6 | 128 |  |  |
| UAUAUAUAGUAAGGAUAUGUAUUUAAUUUAUAAACAGAAGGUACUGACAUGAGGAUCACCCAUGUUUUAGUGUGGGCAUGUAGA | 97.9 | 147 |  |  |
| UAUAUAUAGUAAGGAUAUGUAUUUAUUUAAUAAACAGAAGGUACUGACAUGAGGAUCACCCAUGUUUUAGUGUGGGCAUGUAGA | 79.7 | 149 |  |  |
| UAUAUAUAGUAAGGAUAUGUAUUUCUUUUAUAAACAGAAGGUACUGACAUGAGGAUCACCCAUGUUUUAGUGUGGGCAUGUAGA | 81.2 | 116 |  |  |
| UAUCAUUACACGAAGGAUAUCGAUAAUUGAACAUGAGGAUCACCCAUGUGAUAUAUUUUACAGUUCGAGAAGGUCGAGGGUGAAG |  |  | 35.6 | 18 |
| UAUGAAUAGCAAGGAUAUUGAUAACAUGAGGAUCACCCAUGUAAUUGAUCGAGUUAGAUCAGUUACAAGAAGGUGCAAUUGAUU |  |  | 53 | 557 |
| UAUUAGUGAGGAUAUGAGUCGUAGAACAAUAGUACUACGUCUCAGAAGGUACAUGAGGAUCACCCAUGUUCCUC | 19 | 22.8 |  |  |
| UAUUAUCACGAAGGAUAUGCUUACAUGAGGAUCACCCAUGUAUGUAUAUUGAUCCAGAGUUUUGAGCAGAAGGUCGUGAGUAAA | 41.8 | 250 |  |  |
| UAUUCAUACGAAGGAUAUGGUUACAUGAGGAUCACCCAUGUAUGUAUAUUGAUCUAGUUAUUUAACCAGAAGGUCGGGUGUAAA | 57.3 | 91.3 |  |  |
| UAUUCUAGAUAGGAUAUACUUUAUUUUUUUUUCGUAGAAGGAUCUACAUGAGGAUCACCCAUGUUAACAGCAGU | 55.5 | 50.8 |  |  |
| UAUUUAAUCAUAGGAUAUAGUGUGAAAUUUGGACUAGAAGGAUGUAACAUGAGGAUCACCCAUGUGGUAAGUGGGACACAUUGA |  |  | 107 | 130 |
| UAUUUAUAAUAUUUUAACAUGAGGAUCACCCAUGUCGCUAGACAGGAUAUAUUUUAUUUUUUUAAGUAGAAGGGUCAUAUAUUU |  |  | 84 | 103 |
| UAUUUAUAGCAAGGAUAUGAUUAUUAUUAUUUAUCAGAAGGUGCACAUGAGGAUCACCCAUGUUUUAUAAUUUGUAAUUUAAUU | 55.6 | 21.8 |  |  |
| UCAAGUAUGUAGGAUAUGAUGUGAUUUUACAUAUCAGAAGGACGUACAUGAGGAUCACCCAUGUAACUUGCAUG | 112 | 42.2 |  |  |
| UCAAUUGCGUAGGAUAUACGGGCGCAGGCUAGAGUAGAAGGACGCACAUGAGGAUCACCCAUGUGGGUACCGAU | 17.7 | 114 |  |  |
| UCACGGGACUGAGGAUAUACAUGAAUUAUUUUUGUAGAAGGCAGAAUGUUAGAUUAUUCACUAUACAUGAGGAUCACCCAUGUU | 25.3 | 18.2 |  |  |
| UCAUAUAAACAAGGAUAUCAAUUAUUUACACAUCCUACAUGAGGAUCACCCAUGUUUUAAUAUUUUGAGAAGGUGUAAUGUCGG |  |  | 24 | 29.9 |
| UCAUAUAUACAAGGAUAUCAAUGAUUUAUAGAUCCUACAUGAGGAUCACCCAUGUUUUUAUAUUUUGAGAAGGUGUAAUGUCUU |  |  | 218 | 254 |
| UCAUAUUUACAAGGAUAUCAAUAUAAUAUAAUACCAACAUGAGGAUCACCCAUGUAUUAGCGUAAUGAGAAGGUGUAUUGUCGG |  |  | 51.2 | 41.4 |
| UCAUCAACGGGCGGGUCGGUUGGACAUGAGGAUCACCCAUGUAGAAGGACCGGUGGGCUCCGGCGGUAGGAUAUACAUUUGGUG | 8.14 | 13.3 |  |  |
| UCAUGGUAGCAGGAUAUGCUUGUUUUUUUUUUUGCAGAAGGGCUUACAUGAGGAUCACCCAUGUGAGAGGUCUA | 14.5 | 21.6 |  |  |

| Sequence | apparent Kd [1] [nM] | apparent Kd [2] [nM] | apparent Kd [3] [nM] | apparent Kd [4] [nM] |
| --- | --- | --- | --- | --- |
| UCAUGUUUAGAGGAUAUGAUUACUUUUGAGUAAUCAGAAGGCUAGACAUGAGGAUCACCCAUGUCAUAACAUGA | 90 | 112 |  |  |
| UCAUUUAUCACAGGAUAUAUUAGUAUACAGUUGUUUGGUUAUUACAUAUUAAUAGAAGGGUGGAACAUGAGGAUCACCCAUGUA |  |  | 616 | 282 |
| UCAUUUAUUACAGGAUAUGUUAGUAUACAGUUGUUUGGUUAUUACAUAAUAACAGAAGGGUAGAACAUGAGGAUCACCCAUGUA |  |  | 244 | 113 |
| UCCAGGUAAGGAUAUGGGCUGGACACCGGGUACGGCCAGCACCAGAAGGUACAUGAGGAUCACCCAUGUGUUCC | 54.5 | 274 |  |  |
| UCCCUGUGAGGAUAUCUCGUUCCGGUGAAAUUAGCUAGAUGGGAGAAGGCACAUGAGGAUCACCCAUGUGACGA | 22 | 26.6 |  |  |
| UCCGGAGUAGGAUAUACGGUGUAAUGACACGGCGUCGAUCAACAUGAGGAUCACCCAUGUAGAAGGACUGCGUC | 14.4 | 15.9 |  |  |
| UCCGUGGCAUCUCGCGCGUGUCCACAUGAGGAUCACCCAUGUCAGGAUAUACGGAAUGUCGUUCCGUAGAAGGGACAAGGGCUG | 172 | 108 |  |  |
| UCCUCACAUGAGGAUCACCCAUGUGAGGAUAUGGGCCCGGGCCCGUUCGGGCCCGGGCCCAGAAGGCACUGGGU | 42.1 | 19 |  |  |
| UCCUUCUGUUGAGGAUAUGUAAGACAGCGGCCGCUAUGGCAGCACGCUGAUACAGAAGGCAACAUGAGGAUCACCCAUGUUCAA | 18.9 | 146 |  |  |
| UCCUUGUCCUGAGGAUAUCCGUGGUUACCGACAGGAGAAGGCAGGACAUGAGGAUCACCCAUGUACCCAGAAAACGUGCAGAGU | 133 | 210 |  |  |
| UCGAUGCUAGGAUAUACGUAUAAAACCACCGUAGAGUCCUCACAUGAGGAUCACCCAUGUAGAAGGAGCAUCUA | 17.3 | 23.4 |  |  |
| UCGCUGCGAGGAUAUACAUGAGGAUCACCCAUGUACGGGUCCGGGUCUUUGUCGAUUGGUAGAAGGCGCAGUGA | 61.1 | 397 |  |  |
| UCGCUGCGAGGAUAUACAUGAGGAUCACCCAUGUGCGGGUCCGGGUUUUCGUCCAUUAGUAGAAGGCGCAGUGA | 369 | 46.5 |  |  |
| UCGGCGCGAGGAUAUACGUUUGCGCGUUUUCGUUUUCGCGUACAUGAGGAUCACCCAUGUAGAAGGCGCGCCGC | 16.6 | 32.1 |  |  |
| UCGGCGCGAGGAUAUGCGGUUUGUGCUUUGGGCCCUGGCGUACAUGAGGAUCACCCAUGUAGAAGGCGCGUUGC | 19.4 | 20 |  |  |
| UCGGCGCGAGGAUAUGCGGUUUGUGCUUUGGGCCCUGGCGUACAUGAGGAUCACCCAUGUAGAAGGCGUGUUGC | 21.3 | 21.3 |  |  |
| UCGUAUACACAAGGAUAUCAAUGAUUUGUGGAUCCUACAUGAGGAUCACCCAUGUUUUUAUAUUUUGAGAAGGUGUAGUGUCUU |  |  | 417 | 608 |
| UCGUGAAGGACAGGAUAUGGACAUGAGGAUCACCCAUGUACAUGGGAUUAUAUACUGAAUUUAUACUAGAAGGGUUACAUAAAU | 31.7 | 19.8 |  |  |
| UCGUUGUCAGGAUAUCGUGUAUACAACUUUAGUUUUAUGUUCGAGAAGGGACAUGAGGAUCACCCAUGUUACGU | 65 | 239 |  |  |
| UCGUUGUCAGGAUAUCGUGUAUUCAACUUUAGUUUUAUAUUCGAGAAGGGACAUGAGGAUCACCCAUGUUACGU | 133 | 257 |  |  |
| UCUACAUAGAUUCAUCAAUACAGUAAGGAUAUGAGAUACAUGAGGAUCACCCAUGUGCAUGUGGAUUAGAAGGUACAAUUAACU | 16.8 | 14.9 |  |  |
| UCUAUGCAGACCCUUAUAAAACAUGAGGAUCACCCAUGUGAGAGAAGGGCCUAACGGCAGAGAAGGCAGGAUAUCUUAUGAUGG | 7.46 | 12.9 |  |  |
| UCUCAACAUGAGGAUCACCCAUGUGAGGAUAUGAUGCAGCAGUGGUCUACGCUGUGCAUCAGAAGGCACAUGUG | 137 | 48.2 |  |  |
| UCUCGACAUGAGGAUCACCCAUGUCAGGAUAUUGUAUUAGAGGUUUUUUACCUUAUAACAAGAAGGGAUGUGUG | 22.9 | 26.8 |  |  |
| UCUCGUGUUCAGAAGGGCAAUCAACGAACAUGAGGAUCACCCAUGUUCUGCAGGAUAUGAACGGGUGGGAGCCCUGCGAAGGGC |  |  | 104 | 15 |
| UCUGAUUGGUGAGGAUAUACAUAAUUUAUGACUGUAGAAGGCACAAACCUCAAGACAUGAGGAUCACCCAUGUGGUAUUUAGAU | 348 | 506 |  |  |
| UCUGGUCGAGGAUAUAUAUGACGUGCUUCGGCACGAAGAUCACAUGAGGAUCACCCAUGUAGAAGGCGACCAGA | 130 | 1160 |  |  |
